From ChEMBL document CHEMBL1135435, “Synthesis and pharmacological evaluation of 5-(4-biphenyl)-3-methyl-4-phenyl-1,2,4-triazole derivatives as a novel class of selective antagonists for the human vasopressin V(1A) receptor” (J Med Chem, 2002)

Tests used:
Vasopressin V2 receptor [1] = target: Vasopressin V2 receptor (Homo sapiens, UniProt P30518); assay: Binding affinity at cloned human Vasopressin V2 receptor stably expressed in CHO cells, using [3H]AVP as radioligand; assay type: cell-based
Method in brief: (§1)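 Membranes from CHO cells stably expressing cloned human receptor; [3H]AVP (0.5-1.0 nM) with graded test concentrations in 50 mM Tris-HCl pH 7.4, 10 mM MgCl2, 0.1% BSA, 60 min at 25 °C. Stopped with ice-cold Tris buffer, rapid GF/B filtration, scintillation counting. Nonspecific binding with 1 μM unlabeled AVP. Ki = IC50/(1+[L]/Kd); Kd from Scatchard: 0.39 nM (V1A), 1.21 nM (V2).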

[2] = Selectivity ratio of affinity at human Vasopressin V2 receptor to that of human Vasopressin V1a receptor.
Method in brief: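 Ratio of hV2 Ki to hV1A Ki, each from [3H]AVP displacement on membranes of CHO cells stably expressing the cloned human receptor (60 min, 25 °C, filtration read-out; Ki via Cheng–Prusoff using Scatchard Kd).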

Vasopressin V1a receptor [3] = target: Vasopressin V1a receptor (Homo sapiens, UniProt P37288); assay: Binding affinity at cloned human Vasopressin V1a receptor stably expressed in CHO cells, using [3H]AVP as radioligand; assay type: cell-based
Method in brief: as §1, with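 “AVP.” for “AVP. Ki = IC50/(1+[L]/Kd); Kd from Scatchard: 0.39 nM (V1A), 1.21 nM (V2).”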

Vasopressin V2 receptor [4] = target: Vasopressin V2 receptor (Rattus norvegicus, UniProt Q00788); assay: Binding affinity at Vasopressin V2 receptor, performed using [3H]AVP on rat kidney
Method in brief: (§2)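 [3H]AVP binding on plasma membranes prepared from rat liver (V1A) or rat kidney (V2). Ki from four to six independent experiments in duplicate, mean ± SEM; selectivity expressed as V2/V1A Ki ratio.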

[5] = target: Vasopressin V2 receptor (Rattus norvegicus) (UniProt Q00788); assay: Selectivity ratio (Ki) of affinity at rat Vasopressin V2 receptor to that of rat Vasopressin V1a receptor; method in brief: as §2
Vasopressin V1a receptor [6] = target: Vasopressin V1a receptor (Rattus norvegicus, UniProt P30560); assay: Binding affinity at Vasopressin V1a receptor, performed using [3H]AVP on rat liver; method in brief: as §2
Chain of Vasopressin V1a receptor (Rattus norvegicus, UniProt P30560) (P30560 whole entry): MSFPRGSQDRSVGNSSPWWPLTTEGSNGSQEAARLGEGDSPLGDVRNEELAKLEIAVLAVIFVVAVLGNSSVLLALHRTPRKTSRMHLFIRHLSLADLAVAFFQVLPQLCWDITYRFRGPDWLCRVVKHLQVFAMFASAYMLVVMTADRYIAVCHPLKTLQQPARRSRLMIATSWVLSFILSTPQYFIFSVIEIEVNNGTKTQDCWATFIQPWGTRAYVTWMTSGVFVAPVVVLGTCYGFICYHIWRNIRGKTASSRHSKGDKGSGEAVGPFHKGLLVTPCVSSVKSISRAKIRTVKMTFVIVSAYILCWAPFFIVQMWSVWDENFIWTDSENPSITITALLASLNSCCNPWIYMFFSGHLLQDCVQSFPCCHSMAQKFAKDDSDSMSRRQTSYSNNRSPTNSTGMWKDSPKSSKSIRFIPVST

Chain of Vasopressin V2 receptor (Rattus norvegicus, UniProt Q00788) (Q00788 whole entry): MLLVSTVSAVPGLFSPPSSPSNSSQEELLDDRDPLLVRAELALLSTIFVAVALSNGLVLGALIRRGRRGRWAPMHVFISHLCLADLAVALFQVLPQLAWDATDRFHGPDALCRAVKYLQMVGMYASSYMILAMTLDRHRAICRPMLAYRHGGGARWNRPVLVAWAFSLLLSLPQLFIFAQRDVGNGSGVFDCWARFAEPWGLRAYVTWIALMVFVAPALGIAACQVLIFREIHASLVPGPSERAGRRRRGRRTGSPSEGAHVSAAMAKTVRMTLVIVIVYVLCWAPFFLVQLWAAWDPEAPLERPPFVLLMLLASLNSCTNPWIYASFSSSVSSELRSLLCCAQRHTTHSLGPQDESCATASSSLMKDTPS
Chain of Vasopressin V2 receptor (Rattus norvegicus) (Q00788 whole entry): as above
Chain of Vasopressin V1a receptor (Homo sapiens, UniProt P37288) (P37288 whole entry): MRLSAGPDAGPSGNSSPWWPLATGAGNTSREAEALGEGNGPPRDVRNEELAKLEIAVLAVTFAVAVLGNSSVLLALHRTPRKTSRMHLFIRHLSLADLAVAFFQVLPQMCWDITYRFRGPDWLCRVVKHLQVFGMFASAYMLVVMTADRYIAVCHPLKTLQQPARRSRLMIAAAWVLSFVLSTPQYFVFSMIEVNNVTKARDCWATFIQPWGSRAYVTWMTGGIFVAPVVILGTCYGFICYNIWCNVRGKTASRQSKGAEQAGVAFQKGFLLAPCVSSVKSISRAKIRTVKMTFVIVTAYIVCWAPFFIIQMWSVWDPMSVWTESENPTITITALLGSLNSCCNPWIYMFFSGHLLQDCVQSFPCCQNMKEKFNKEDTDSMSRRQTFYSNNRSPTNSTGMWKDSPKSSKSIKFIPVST
Chain of Vasopressin V2 receptor (Homo sapiens, UniProt P30518) (P30518 whole entry): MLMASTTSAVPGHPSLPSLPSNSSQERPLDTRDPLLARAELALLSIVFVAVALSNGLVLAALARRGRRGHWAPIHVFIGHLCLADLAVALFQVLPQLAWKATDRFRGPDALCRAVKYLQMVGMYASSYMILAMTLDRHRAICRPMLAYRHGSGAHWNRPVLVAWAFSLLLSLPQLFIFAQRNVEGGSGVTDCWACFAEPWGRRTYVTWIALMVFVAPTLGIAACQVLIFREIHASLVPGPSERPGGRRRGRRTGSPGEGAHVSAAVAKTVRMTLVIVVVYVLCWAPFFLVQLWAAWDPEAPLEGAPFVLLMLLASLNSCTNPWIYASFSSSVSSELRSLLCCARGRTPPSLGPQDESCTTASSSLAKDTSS

Structure (SMILES) | Ki (Vasopressin V2 receptor [1]) | Ratio [2] | Ki (Vasopressin V1a receptor [3]) | Ki (Vasopressin V2 receptor [4]) | Ratio [5] | Ki (Vasopressin V1a receptor [6])
Cc1cccc(OCc2ccc(C(=O)N3CCN(C)CC3)cc2)c1-n1c(C)nnc1-c1ccc(-c2ccccc2)cc1 | 8520 nM | 1100 | 8.09 nM | – | – | –
Cc1nnc(-c2ccc(-c3ccccc3)cc2)n1-c1ccccc1OCCCC1CCNCC1 | 7370 nM | 940 | 7.84 nM | – | – | –
COc1ccccc1-n1c(C)nnc1-c1ccc(-c2ccccc2)cc1 | 2460 nM | 21 | 120 nM | – | – | –
COc1ccc(S(=O)(=O)N2c3ccc(Cl)cc3[C@](O)(c3ccccc3Cl)[C@@H]2C(=O)N2CCC[C@H]2C(N)=O)cc1OC [RELCOVAPTAN] | 178 nM | – | – | 285 nM | – | –
Cc1nnc(-c2ccc(-c3ccccc3)cc2)n1-c1ccccc1OCCC1CCNCC1 | 8170 nM | 150 | 55.5 nM | – | – | –
CN(C)C1CCN(C(=O)/C=C2/c3ccccc3N(C(=O)c3ccc(NC(=O)c4ccccc4-c4ccccc4)cc3)CCC2(F)F)CC1 | 1.19 nM | 1.9 | 0.62 nM | 0.77 nM | 4.8 | 0.16 nM
Cc1nnc(-c2ccc(-c3ccccc3)cc2)n1-c1ccccc1OCCCCCCN1CCN(C)CC1 | 1780 nM | 1700 | 1.04 nM | 1240 nM | 72 | 17.3 nM
Cc1nnc(-c2ccc(-c3ccccc3)cc2)n1-c1ccccc1OCCCCCCn1ccnc1 | 11100 nM | 1200 | 9.06 nM | – | – | –
Cc1nnc(-c2ccc(-c3ccccc3)cc2)n1-c1ccccc1OCCCCCCCCCCN1CCN(C)CC1 | 14300 nM | 360 | 39.4 nM | – | – | –
Cc1nnc(-c2ccc(-c3ccccc3)cc2)n1-c1ccccc1OCCCCCCCN1CCN(C)CC1 | 2470 nM | 550 | 4.5 nM | – | – | –
Cc1nnc(-c2ccc(-c3ccccc3)cc2)n1-c1ccc(OCCCCCCN2CCN(C)CC2)cc1 | – | – | > 10000 nM | – | – | –
Cc1nnc(-c2ccc(-c3ccccc3)cc2)n1-c1cccc(OCCCCCCN2CCN(C)CC2)c1 | – | – | 214 nM | – | – | –
Cc1nnc(-c2ccc(-c3ccccc3)cc2)n1-c1ccccc1OCCCCCCN1CCC(N2CCCCC2)CC1 | 979 nM | 930 | 1.05 nM | 1010 nM | 100 | 9.69 nM
Cc1nnc(-c2ccc(-c3ccccc3)cc2)n1-c1ccccc1OCc1ccc(C(=O)N2CCN(C)CC2)cc1 | 585 nM | 190 | 3.03 nM | 364 nM | 5.8 | 62.7 nM
Cc1cccc(OCCCCCCN2CCN(C)CC2)c1-n1c(C)nnc1-c1ccc(-c2ccccc2)cc1 | 14400 nM | 9900 | 1.46 nM | 11700 nM | 110 | 102 nM
Cc1nnc(-c2ccc(-c3ccccc3)cc2)n1-c1ccccc1OCCCCC1CCNCC1 | 4430 nM | 2100 | 2.12 nM | – | – | –
Cc1nnc(-c2ccc(-c3ccccc3)cc2)n1-c1ccccc1OCCCCCN1CCN(C)CC1 | 4850 nM | 1200 | 4.09 nM | – | – | –
Cc1nnc(-c2ccc(-c3ccccc3)cc2)n1-c1ccccc1OCCCN1CCN(C)CC1 | 10200 nM | 270 | 38.3 nM | – | – | –
Cc1nnc(-c2ccc(-c3ccccc3)cc2)n1-c1ccccc1OCCCCCC(=O)N1CCN(C)CC1 | 6650 nM | 730 | 9.16 nM | – | – | –
Cc1nnc(-c2ccc(-c3ccccc3)cc2)n1-c1ccccc1OCCCCCCCCN1CCN(C)CC1 | 8890 nM | 670 | 13.2 nM | – | – | –
Cc1nnc(-c2ccc(-c3ccccc3)cc2)n1-c1ccccc1OCCCCCCN1CCCCC1 | 6930 nM | 500 | 13.9 nM | – | – | –
CC(=O)NCCCOc1ccc(C(=O)N2CCC(N3C(=O)CCc4ccccc43)CC2)cc1 | > 10000 nM | – | > 10000 nM | > 10000 nM | > 430 | –
Cc1cccc(OCc2ccc(C(=O)N3CCC(N4CCCCC4)CC3)cc2)c1-n1c(C)nnc1-c1ccc(-c2ccccc2)cc1 | 1920 nM | 1900 | 1.01 nM | 1840 nM | 57 | 32.4 nM
Cc1nnc(-c2ccc(-c3ccccc3)cc2)n1-c1ccccc1OCCCCN1CCN(C)CC1 | 10200 nM | 360 | 29.1 nM | – | – | –
